The data set has as its target T1, OAT1 (Homo sapiens, UniProt Q4U2R8).
T1 sequence (Q4U2R8 1-563): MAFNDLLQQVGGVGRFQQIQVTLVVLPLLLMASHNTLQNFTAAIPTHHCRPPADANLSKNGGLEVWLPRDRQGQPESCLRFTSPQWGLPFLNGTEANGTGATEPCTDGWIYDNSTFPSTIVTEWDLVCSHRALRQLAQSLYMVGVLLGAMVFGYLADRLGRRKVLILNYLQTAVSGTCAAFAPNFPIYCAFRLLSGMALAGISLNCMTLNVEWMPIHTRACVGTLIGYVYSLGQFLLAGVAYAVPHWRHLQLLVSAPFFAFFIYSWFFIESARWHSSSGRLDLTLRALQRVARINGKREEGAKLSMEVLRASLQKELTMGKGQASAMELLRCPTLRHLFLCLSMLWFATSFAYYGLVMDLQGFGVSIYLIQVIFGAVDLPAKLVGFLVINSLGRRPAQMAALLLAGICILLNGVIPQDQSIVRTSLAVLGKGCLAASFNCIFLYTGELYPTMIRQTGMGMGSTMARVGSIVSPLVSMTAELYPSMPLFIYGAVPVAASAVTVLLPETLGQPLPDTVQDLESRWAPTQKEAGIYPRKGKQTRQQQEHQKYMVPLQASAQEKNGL
As to the kind of experiment: Raloxifene as a substrate for uptake transporters. In kind it is in vitro ADME. The conditions noted are these: raloxifene 1, 10 μM, 2, 20 min, two‐fold cutoff. The method in brief: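 Uptake of test compound (1 and 10 μM, 2 and 20 min) measured in transporter-expressing HEK293 or MDCKII cells or inside-out membrane vesicles. Run with positive-control probe substrates and inhibitors, plus empty-vector or untransfected control cells. Fold-accumulation relative to control cells judged against a two-fold cutoff for substrate status.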

Consider one molecule from PMC10582660 (Clinical and Translational Science, 2023).

In the case of `O=C(c1ccc(OCCN2CCCCC2)cc1)c1c(-c2ccc(O)cc2)sc2cc(O)ccc12` [Raloxifene, raloxifene, reference compound], the “fold‐accumulation” value was 0.72–0.91.
